Laboratory results as given in ChEMBL document CHEMBL1914394, “Synthesis and spectroscopic characterization of 4-butoxyethoxy-N-octadecyl-1,8-naphthalimide as a new fluorescent probe for the determination of proteins” (Bioorg Med Chem Lett, 2011).

Tests used:
[1] = biological target: T1, Albumin (Bos taurus, UniProt P02769); assay: Binding affinity to bovine serum albumin assessed as decrease in fluorescence intensity at 1.5 x 10^-5 mol/L at pH 7.4 by fluorescence spectroscopy in presence of Na+ cations; assay type: ADME; conditions: cattle, isolated protein, pH 7.4, 15 µM
T1 sequence (P02769 whole entry): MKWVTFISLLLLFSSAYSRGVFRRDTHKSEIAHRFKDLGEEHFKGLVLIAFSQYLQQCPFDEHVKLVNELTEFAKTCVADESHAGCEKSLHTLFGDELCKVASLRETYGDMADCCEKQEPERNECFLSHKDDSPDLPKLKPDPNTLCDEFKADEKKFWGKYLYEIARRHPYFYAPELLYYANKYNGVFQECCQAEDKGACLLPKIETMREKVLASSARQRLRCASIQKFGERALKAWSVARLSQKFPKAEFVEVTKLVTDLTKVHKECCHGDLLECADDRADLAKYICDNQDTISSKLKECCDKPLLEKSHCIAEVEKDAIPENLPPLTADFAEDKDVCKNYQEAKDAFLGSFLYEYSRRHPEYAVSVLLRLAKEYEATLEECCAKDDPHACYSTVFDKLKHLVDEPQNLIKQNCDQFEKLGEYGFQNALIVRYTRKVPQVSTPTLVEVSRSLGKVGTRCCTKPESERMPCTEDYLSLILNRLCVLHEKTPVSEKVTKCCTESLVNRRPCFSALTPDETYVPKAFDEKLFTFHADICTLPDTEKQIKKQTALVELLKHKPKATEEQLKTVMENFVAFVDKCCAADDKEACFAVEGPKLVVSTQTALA
Method in brief: (§1)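 Fluorescence of the BON–BSA system in HCl–Tris pH 7.4 recorded with each interfering ion or amino acid added at different concentrations. Excitation 373 nm; emission scanned 390–550 nm; intensity change noted.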

[2] = biological target: T1, Albumin; assay: Binding affinity to bovine serum albumin assessed as binding constant at pH 7.4 at 298K by fluorescence spectroscopic analysis; assay type: ADME; conditions: cattle, isolated protein
Method in brief: (§2)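 BSA fluorescence quenched by BON in HCl–Tris, pH 7.4, at four temperatures. Binding constants come from fitting the quenching data to the modified Stern–Volmer equation.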

[3] = biological target: T1, Albumin; assay: Binding affinity to bovine serum albumin assessed as decrease in fluorescence intensity at 1.5 x 10^-5 mol/L at pH 7.4 by fluorescence spectroscopy in presence of Fe3+ cations; assay type: ADME; conditions: cattle, isolated protein, pH 7.4, 15 µM; method in brief: as §1
[4] = biological target: T1, Albumin; assay: Binding affinity to bovine serum albumin assessed as decrease in fluorescence intensity peak1 at 1.71 x 10^-5 mol/L at pH 7.4 at 293K by three-dimensional fluorescence spectroscopy analysis; assay type: ADME; design: scale not given: the % may be the effect or the level left; conditions: cattle, isolated protein, pH 7.4, 17.1 µM
[5] = biological target: T1, Albumin; assay: Binding affinity to bovine serum albumin assessed as decrease in fluorescence intensity at 1.5 x 10^-5 mol/L at pH 7.4 by fluorescence spectroscopy in presence of SO42+ anions; assay type: ADME; conditions: cattle, isolated protein, pH 7.4, 15 µM; method in brief: as §1
[6] = biological target: T1, Albumin; assay: Binding affinity to bovine serum albumin assessed as stem-volmer quenching constant at pH 7.4 at 293K by fluorescence spectroscopic analysis; assay type: ADME; conditions: cattle, isolated protein
Method in brief: (§3)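 BSA intrinsic fluorescence titrated with increasing BON in HCl–Tris buffer, pH 7.4, at each of four temperatures. F0/F (without/with BON) plotted against BON concentration; the Stern–Volmer quenching constant KSV is taken from the linear fit.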

[7] = biological target: T1, Albumin; assay: Binding affinity to bovine serum albumin assessed as decrease in fluorescence intensity peak2 at 1.71 x 10^-5 mol/L at pH 7.4 at 293K by three-dimensional fluorescence spectroscopy analysis; assay type: ADME; design: scale not given: the % may be the effect or the level left; conditions: cattle, isolated protein, pH 7.4, 17.1 µM
[8] = biological target: T1, Albumin; assay: Binding affinity to bovine serum albumin assessed as stem-volmer quenching constant at pH 7.4 at 298K by fluorescence spectroscopic analysis; assay type: ADME; conditions: cattle, isolated protein; method in brief: as §3
[9] = biological target: T1, Albumin; assay: Binding affinity to bovine serum albumin assessed as decrease in fluorescence intensity at 1.5 x 10^-5 mol/L at pH 7.4 by fluorescence spectroscopy in presence of Zn2+ cations; assay type: ADME; conditions: cattle, isolated protein, pH 7.4, 15 µM; method in brief: as §1
[10] = biological target: T1, Albumin; assay: Binding affinity to bovine serum albumin assessed as decrease in fluorescence intensity at 1.5 x 10^-5 mol/L at pH 7.4 by fluorescence spectroscopy in presence of tyrosine; assay type: ADME; conditions: cattle, isolated protein, pH 7.4, 15 µM; method in brief: as §1
[11] = biological target: T1, Albumin; assay: Binding affinity to bovine serum albumin assessed as decrease in fluorescence intensity at 1.5 x 10^-5 mol/L at pH 7.4 by fluorescence spectroscopy in presence of Mo6+ cations; assay type: ADME; conditions: cattle, isolated protein, pH 7.4, 15 µM; method in brief: as §1
[12] = biological target: T1, Albumin; assay: Binding affinity to bovine serum albumin assessed as decrease in fluorescence intensity at 1.5 x 10^-5 mol/L at pH 7.4 by fluorescence spectroscopy in presence of PO42+ anions; assay type: ADME; conditions: cattle, isolated protein, pH 7.4, 15 µM; method in brief: as §1
[13] = biological target: T1, Albumin; assay: Binding affinity to bovine serum albumin assessed as binding constant at pH 7.4 at 308K by fluorescence spectroscopic analysis; assay type: ADME; conditions: cattle, isolated protein; method in brief: as §2
[14] = biological target: T1, Albumin; assay: Binding affinity to bovine serum albumin assessed as decrease in fluorescence intensity at 1.5 x 10^-5 mol/L at pH 7.4 by fluorescence spectroscopy in presence of Cr3+ cations; assay type: ADME; conditions: cattle, isolated protein, pH 7.4, 15 µM; method in brief: as §1
[15] = biological target: T1, Albumin; assay: Binding affinity to bovine serum albumin assessed as decrease in fluorescence intensity at 1.5 x 10^-5 mol/L at pH 7.4 by fluorescence spectroscopy in presence of Br- anions; assay type: ADME; conditions: cattle, isolated protein, pH 7.4, 15 µM; method in brief: as §1
[16] = biological target: T1, Albumin; assay: Binding affinity to bovine serum albumin assessed as binding constant at pH 7.4 at 303K by fluorescence spectroscopic analysis; assay type: ADME; conditions: cattle, isolated protein; method in brief: as §2
[17] = biological target: T1, Albumin; assay: Binding affinity to bovine serum albumin assessed as stem-volmer quenching constant at pH 7.4 at 303K by fluorescence spectroscopic analysis; assay type: ADME; conditions: cattle, isolated protein; method in brief: as §3
[18] = biological target: T1, Albumin; assay: Binding affinity to bovine serum albumin assessed as binding constant at pH 7.4 at 293K by fluorescence spectroscopic analysis; assay type: ADME; conditions: cattle, isolated protein; method in brief: as §2
[19] = biological target: T1, Albumin; assay: Binding affinity to bovine serum albumin assessed as decrease in fluorescence intensity at 1.5 x 10^-5 mol/L at pH 7.4 by fluorescence spectroscopy in presence of K+ cations; assay type: ADME; conditions: cattle, isolated protein, pH 7.4, 15 µM; method in brief: as §1
[20] = biological target: T1, Albumin; assay: Binding affinity to bovine serum albumin assessed as decrease in fluorescence intensity at 1.5 x 10^-5 mol/L at pH 7.4 by fluorescence spectroscopy in presence of lysine; assay type: ADME; conditions: cattle, isolated protein, pH 7.4, 15 µM; method in brief: as §1
[21] = biological target: T1, Albumin; assay: Binding affinity to bovine serum albumin assessed as decrease in fluorescence intensity at 1.5 x 10^-5 mol/L at pH 7.4 by fluorescence spectroscopy in presence of Cu2+ cations; assay type: ADME; conditions: cattle, isolated protein, pH 7.4, 15 µM; method in brief: as §1
[22] = biological target: T1, Albumin; assay: Binding affinity to bovine serum albumin assessed as decrease in fluorescence intensity at 1.5 x 10^-5 mol/L at pH 7.4 by fluorescence spectroscopy in presence of glycine; assay type: ADME; conditions: cattle, isolated protein, pH 7.4, 15 µM; method in brief: as §1
[23] = biological target: T1, Albumin; assay: Binding affinity to bovine serum albumin assessed as decrease in fluorescence intensity at 1.5 x 10^-5 mol/L at pH 7.4 by fluorescence spectroscopy in presence of Mg2+ cations; assay type: ADME; conditions: cattle, isolated protein, pH 7.4, 15 µM; method in brief: as §1
[24] = biological target: T1, Albumin; assay: Binding affinity to bovine serum albumin assessed as quenching constant at pH 7.4 at 308K by fluorescence spectroscopic analysis; assay type: ADME; conditions: cattle, isolated protein
Method in brief: (§4)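 Quenching series of BSA with rising BON levels in HCl–Tris pH 7.4, run at four temperatures. KSV comes from the F0/F versus [BON] Stern–Volmer plot. The bimolecular quenching rate constant is calculated as Kq = KSV/τ0, with a biopolymer fluorescence lifetime τ0 of 10^-8 s.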

[25] = biological target: T1, Albumin; assay: Binding affinity to bovine serum albumin assessed as quenching constant at pH 7.4 at 293K by fluorescence spectroscopy; conditions: cattle, isolated protein
[26] = biological target: T1, Albumin; assay: Binding affinity to bovine serum albumin assessed as quenching constant at pH 7.4 at 298K by fluorescence spectroscopic analysis; assay type: ADME; conditions: cattle, isolated protein; method in brief: as §4
[27] = biological target: T1, Albumin; assay: Binding affinity to bovine serum albumin assessed as quenching constant at pH 7.4 at 303K by fluorescence spectroscopic analysis; assay type: ADME; conditions: cattle, isolated protein; method in brief: as §4
[28] = biological target: T1, Albumin; assay: Binding affinity to bovine serum albumin assessed as decrease in fluorescence intensity at 10^-5 mol/L at pH 7.4 at 298K by fluorescence spectroscopy in presence of warfarin; assay type: ADME; design: scale not given: the % may be the effect or the level left; conditions: cattle, isolated protein, pH 7.4, 10 µM
Method in brief: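 Site-marker displacement by fluorescence titration: BON and BSA held at a 10:1 molar ratio, then warfarin added stepwise to the mixture. Excitation 280 nm; emission recorded 290–400 nm.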

[29] = biological target: T1, Albumin; assay: Binding affinity to bovine serum albumin assessed as decrease in fluorescence intensity at 1.5 x 10^-5 mol/L at pH 7.4 by fluorescence spectroscopy in presence of proline; assay type: ADME; conditions: cattle, isolated protein, pH 7.4, 15 µM; method in brief: as §1
[30] = biological target: T1, Albumin; assay: Binding affinity to bovine serum albumin assessed as decrease in fluorescence intensity at 1.5 x 10^-5 mol/L at pH 7.4 by fluorescence spectroscopy in presence of tryptophane; assay type: ADME; conditions: cattle, isolated protein, pH 7.4, 15 µM; method in brief: as §1
[31] = biological target: T1, Albumin; assay: Binding affinity to bovine serum albumin assessed as decrease in fluorescence intensity at 1.5 x 10^-5 mol/L at pH 7.4 by fluorescence spectroscopy in presence of Ni2+ cations; assay type: ADME; conditions: cattle, isolated protein, pH 7.4, 15 µM; method in brief: as §1
[32] = biological target: T1, Albumin; assay: Binding affinity to bovine serum albumin assessed as decrease in fluorescence intensity at 1.5 x 10^-5 mol/L at pH 7.4 by fluorescence spectroscopy in presence of Pb2+ cations; assay type: ADME; conditions: cattle, isolated protein, pH 7.4, 15 µM; method in brief: as §1
[33] = biological target: T1, Albumin; assay: Binding affinity to bovine serum albumin assessed as decrease in fluorescence intensity at 1.5 x 10^-5 mol/L at pH 7.4 by fluorescence spectroscopy in presence of Mn2+ cations; assay type: ADME; conditions: cattle, isolated protein, pH 7.4, 15 µM; method in brief: as §1
[34] = biological target: T1, Albumin; assay: Binding affinity to bovine serum albumin assessed as decrease in fluorescence intensity at 1.5 x 10^-5 mol/L at pH 7.4 by fluorescence spectroscopy in presence of Ca2+ cations; assay type: ADME; conditions: cattle, isolated protein, pH 7.4, 15 µM; method in brief: as §1
[35] = biological target: T1, Albumin; assay: Binding affinity to bovine serum albumin assessed as quenching constant at pH 7.4 at 293K by fluorescence spectroscopic analysis; assay type: ADME; conditions: cattle, isolated protein; method in brief: as §4
[36] = biological target: T1, Albumin; assay: Binding affinity to bovine serum albumin assessed as decrease in fluorescence intensity at 1.5 x 10^-5 mol/L at pH 7.4 by fluorescence spectroscopy in presence of Cl- anions; assay type: ADME; conditions: cattle, isolated protein, pH 7.4, 15 µM; method in brief: as §1
[37] = biological target: T1, Albumin; assay: Binding affinity to bovine serum albumin assessed as stem-volmer quenching constant at pH 7.4 at 308K by fluorescence spectroscopic analysis; assay type: ADME; conditions: cattle, isolated protein; method in brief: as §3

Activity [1]: Not Active | Kb [2]: 2.82 ×10³ L/mol | Activity [3]: Not Active | Activity [4]: 25.16% | Activity [5]: Active | KSV [6]: 9.4 ×10³ L/mol | Activity [7]: 37.24% | KSV [8]: 9.03 ×10³ L/mol | Activity [9]: Not Active | Activity [10]: Active | Activity [11]: Not Active | Activity [12]: Active | Kb [13]: 1.77 ×10³ L/mol | Activity [14]: Not Active | Activity [15]: Active | Kb [16]: 2.12 ×10³ L/mol | KSV [17]: 8.76 ×10³ L/mol | Kb [18]: 3.89 ×10³ L/mol | Activity [19]: Not Active | Activity [20]: Active | Activity [21]: Not Active | Activity [22]: Active | Activity [23]: Not Active | Kq [24]: 8.54 ×10¹¹ L/mol/s | Activity [25]: Active | Kq [26]: 9.03 ×10¹¹ L/mol/s | Kq [27]: 8.76 ×10¹¹ L/mol/s | Activity [28]: 42% | Activity [29]: Active | Activity [30]: Active | Activity [31]: Not Active | Activity [32]: Not Active | Activity [33]: Not Active | Activity [34]: Not Active | Kq [35]: 9.4 ×10¹¹ L/mol/s | Activity [36]: Active | KSV [37]: 8.54 ×10³ L/mol
Structure (SMILES): CCCCCCCCCCCCCCCCCCN1C(=O)c2cccc3c(OCCOCCCC)ccc(c23)C1=O
